Source: ChEMBL document CHEMBL1955778, “Design and synthesis of novel 7-aminoquinazoline derivatives: antitumor and anticonvulsant activities” (Bioorg Med Chem Lett, 2012)

Key:
Assay type in all cases: functional
[1] = tested on: BT-549; assay: Growth inhibition of human BT549 cells at 10 uM relative to control; settings: read-out: GI
Procedure, shortened: (§1)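 Each cell line in a 60-line human tumour panel exposed to one 10 μM concentration. Growth inhibition percentage computed as 100 minus the percentage activity relative to control.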

[2] = tested on: HL-60(TB); assay: Growth inhibition of human HL-60(TB) cells at 10 uM relative to control; settings: read-out: GI
Procedure, shortened: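 Single-dose screen at 10 μM across the 60-cell-line tumour panel. Percent growth inhibition = 100 minus percent growth activity relative to untreated control.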

[3] = tested on: SF-295; assay: Growth inhibition of human SF295 cells at 10 uM relative to control; settings: read-out: GI; procedure, shortened: as §1
[4] = tested on: Mus musculus; assay: Anticonvulsant activity in mouse assessed as protection against maximal electroshock-induced seizure at 1 mmol/kg, ip administered 30 min prior to maximal electroshock-challenge measured after 60 mins relative to control
[5] = tested on: MDA-MB-435; assay: Growth inhibition of human MDA-MB-435 cells at 10 uM relative to control; settings: read-out: GI; procedure, shortened: as §1
[6] = tested on: HOP-62; assay: Growth inhibition of human HOP62 cells at 10 uM relative to control; settings: read-out: GI; procedure, shortened: as §1
[7] = tested on: SNB-19; assay: Growth inhibition of human SNB19 cells at 10 uM relative to control; settings: read-out: GI
Procedure, shortened: (§2)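 Single-dose screen across the 60-cell-line human tumor panel at 10 μM. Growth inhibition is reported as a percentage, taken as 100 minus the % growth relative to untreated control.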

[8] = tested on: OVCAR-4; assay: Growth inhibition of human OVCAR4 cells at 10 uM relative to control; settings: read-out: GI; procedure, shortened: as §1
[9] = tested on: OVCAR-5; assay: Growth inhibition of human OVCAR5 cells at 10 uM relative to control; settings: read-out: GI; procedure, shortened: as §1
[10] = tested on: OVCAR-8; assay: Growth inhibition of human OVCAR8 cells at 10 uM relative to control; settings: read-out: GI; procedure, shortened: as §1
[11] = tested on: A549; assay: Growth inhibition of human A549 cells at 10 uM relative to control; settings: read-out: GI; procedure, shortened: as §1
[12] = tested on: SK-MEL-5; assay: Growth inhibition of human SK-MEL-5 cells at 10 uM relative to control; settings: read-out: GI; procedure, shortened: as §1
[13] = tested on: SNB-75; assay: Growth inhibition of human SNB75 cells at 10 uM relative to control; settings: read-out: GI; procedure, shortened: as §2
[14] = tested on: SN12C; assay: Growth inhibition of human SN12C cells at 10 uM relative to control; settings: read-out: GI; procedure, shortened: as §2
[15] = tested on: UO-31; assay: Growth inhibition of human UO31 cells at 10 uM relative to control; settings: read-out: GI; procedure, shortened: as §2
[16] = tested on: CAKI-1; assay: Growth inhibition of human CAKI-1 cells at 10 uM relative to control; settings: read-out: GI; procedure, shortened: as §1
[17] = tested on: Mus musculus; assay: Anticonvulsant activity in mouse assessed as protection against strychnine-induced seizure at 1 mmol/kg, ip administered 30 min prior to strychnine-challenge measured after 60 mins relative to control
[18] = tested on: Malme-3M; assay: Growth inhibition of human MALME-3M cells at 10 uM relative to control; settings: read-out: GI; procedure, shortened: as §1
[19] = tested on: KM12; assay: Growth inhibition of human KM12 cells at 10 uM relative to control; settings: read-out: GI; procedure, shortened: as §1
[20] = tested on: M14; assay: Growth inhibition of human M14 cells at 10 uM relative to control; settings: read-out: GI; procedure, shortened: as §1
[21] = tested on: T47D; assay: Growth inhibition of human T47D cells at 10 uM relative to control; settings: read-out: GI; procedure, shortened: as §2
[22] = tested on: TK-10; assay: Growth inhibition of human TK10 cells at 10 uM relative to control; settings: read-out: GI; procedure, shortened: as §2
[23] = tested on: HCT-116; assay: Growth inhibition of human HCT116 cells at 10 uM relative to control; settings: read-out: GI; procedure, shortened: as §1
[24] = tested on: MDA-MB-468; assay: Growth inhibition of human MDA-MB-468 cells at 10 uM relative to control; settings: read-out: GI; procedure, shortened: as §1
[25] = tested on: HCT-15; assay: Growth inhibition of human HCT15 cells at 10 uM relative to control; settings: read-out: GI; procedure, shortened: as §1
[26] = tested on: ACHN; assay: Growth inhibition of human ACHN cells at 10 uM relative to control; settings: read-out: GI; procedure, shortened: as §1
[27] = tested on: SF-539; assay: Growth inhibition of human SF539 cells at 10 uM relative to control; settings: read-out: GI; procedure, shortened: as §1
[28] = tested on: K562; assay: Growth inhibition of human K562 cells at 10 uM relative to control; settings: read-out: GI; procedure, shortened: as §1
[29] = tested on: EKVX; assay: Growth inhibition of human EKVX cells at 10 uM relative to control; settings: read-out: GI; procedure, shortened: as §1
[30] = tested on: MOLT-4; assay: Growth inhibition of human MOLT4 cells at 10 uM relative to control; settings: read-out: GI; procedure, shortened: as §1
[31] = tested on: SR; assay: Growth inhibition of human SR cells at 10 uM relative to control; settings: read-out: GI; procedure, shortened: as §2
[32] = tested on: Mus musculus; assay: Anticonvulsant activity in mouse assessed as protection against pentylenetetrazol-induced seizure at 1 mmol/kg, ip administered 30 min prior to pentylenetetrazol-challenge measured after 60 mins relative to control
[33] = tested on: MCF7; assay: Growth inhibition of human MCF7 cells at 10 uM relative to control; settings: read-out: GI; procedure, shortened: as §1
[34] = tested on: A498; assay: Growth inhibition of human A498 cells at 10 uM relative to control; settings: read-out: GI; procedure, shortened: as §1
[35] = tested on: UACC-62; assay: Growth inhibition of human UACC62 cells at 10 uM relative to control; settings: read-out: GI; procedure, shortened: as §2
[36] = tested on: RPMI-8226; assay: Growth inhibition of human RPMI8226 cells at 10 uM relative to control; settings: read-out: GI; procedure, shortened: as §1
[37] = tested on: U-251; assay: Growth inhibition of human U251 cells at 10 uM relative to control; settings: read-out: GI; procedure, shortened: as §2
[38] = tested on: PC-3; assay: Growth inhibition of human PC3 cells at 10 uM relative to control; settings: read-out: GI; procedure, shortened: as §1

Compound: Cc1ccccc1-n1c(C)nc2cc(NC(=O)c3ccccc3)ccc2c1=O
- inhibition of growth at 10 µM [1]: 18%
- inhibition of growth at 10 µM [2]: 6%
- inhibition of growth at 10 µM [3]: 29%
- Activity [4]: 33%
- inhibition of growth at 10 µM [5]: 16.3%
- inhibition of growth at 10 µM [6]: 5%
- inhibition of growth at 10 µM [7]: 14%
- inhibition of growth at 10 µM [8]: 17.3%
- inhibition of growth at 10 µM [9]: 12%
- inhibition of growth at 10 µM [10]: 5%
- inhibition of growth at 10 µM [11]: 11%
- inhibition of growth at 10 µM [12]: 17%
- inhibition of growth at 10 µM [13]: 21.2%
- inhibition of growth at 10 µM [14]: 15%
- inhibition of growth at 10 µM [15]: 2.5%
- inhibition of growth at 10 µM [16]: 4%
- Activity [17]: 0%
- inhibition of growth at 10 µM [18]: 6%
- inhibition of growth at 10 µM [19]: 26.6%
- inhibition of growth at 10 µM [20]: 12%
- inhibition of growth at 10 µM [21]: 28%
- inhibition of growth at 10 µM [22]: 24%
- inhibition of growth at 10 µM [23]: 3.2%
- inhibition of growth at 10 µM [24]: 2%
- inhibition of growth at 10 µM [25]: 3.7%
- inhibition of growth at 10 µM [26]: 24%
- inhibition of growth at 10 µM [27]: 10%
- inhibition of growth at 10 µM [28]: 9%
- inhibition of growth at 10 µM [29]: 11.1%
- inhibition of growth at 10 µM [30]: 8.2%
- inhibition of growth at 10 µM [31]: 3.5%
- Activity [32]: 33%
- inhibition of growth at 10 µM [33]: 7%
- inhibition of growth at 10 µM [34]: 23%
- inhibition of growth at 10 µM [35]: 23%
- inhibition of growth at 10 µM [36]: 2%
- inhibition of growth at 10 µM [37]: 9%
- inhibition of growth at 10 µM [38]: 8%
